Source: publication PMC10950693 (International Journal for Parasitology: Drugs and Drug …, 2024)

Assay: Cytotoxicity against murine macrophages, alamarBlue, 24 h
Format: cell-based
Conditions: mouse, J774A.1 murine macrophages
Procedure, shortened: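 J774A.1 macrophages were kept in DMEM with 10% FBS at 37 °C, 5% CO2. Cells were seeded at 10^4/well and allowed 3–4 h to adhere. Serial dilutions were added with 10% alamarBlue for 24 h at 37 °C, 5% CO2, then fluorescence was read. CC50 was derived by four-parameter variable-slope nonlinear regression.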

Row | SMILES | CC50 at 24 h [µM]
1 | CCCCCCCCCCCCCCCCOP(=O)([O-])OCC[N+](C)(C)C [M, miltefosine] | 72.2 ± 8.85
2 | O=C(Cn1ccnc1[N+](=O)[O-])NCc1ccccc1 [B, benznidazole] | 399.9 ± 1.4
